Series [1] has as its system Cell membrane. In words: Induction of outer membrane permeabilization in wild type Escherichia coli BW25113 assessed as increase in nitrocefin hydrolysis at 256 ug/ml in presence of CCCP by spectroscopic analysis. As to conditions: dose 256 µg/ml. The method, boiled down: (§1)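 Intact E. coli were treated with 10 μM CCCP to block nitrocefin efflux, then given compound, nothing, or polymyxin B as permeabilizer control. Nitrocefin was added, and hydrolysis by periplasmic β-lactamase was followed as the rise in absorbance at 490 nm. Duplicate experiments were run on different days.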

Series [2] deals with T1, Multidrug efflux pump subunit AcrB (Escherichia coli (strain K12)) (UniProt P31224).
T1 sequence (whole entry): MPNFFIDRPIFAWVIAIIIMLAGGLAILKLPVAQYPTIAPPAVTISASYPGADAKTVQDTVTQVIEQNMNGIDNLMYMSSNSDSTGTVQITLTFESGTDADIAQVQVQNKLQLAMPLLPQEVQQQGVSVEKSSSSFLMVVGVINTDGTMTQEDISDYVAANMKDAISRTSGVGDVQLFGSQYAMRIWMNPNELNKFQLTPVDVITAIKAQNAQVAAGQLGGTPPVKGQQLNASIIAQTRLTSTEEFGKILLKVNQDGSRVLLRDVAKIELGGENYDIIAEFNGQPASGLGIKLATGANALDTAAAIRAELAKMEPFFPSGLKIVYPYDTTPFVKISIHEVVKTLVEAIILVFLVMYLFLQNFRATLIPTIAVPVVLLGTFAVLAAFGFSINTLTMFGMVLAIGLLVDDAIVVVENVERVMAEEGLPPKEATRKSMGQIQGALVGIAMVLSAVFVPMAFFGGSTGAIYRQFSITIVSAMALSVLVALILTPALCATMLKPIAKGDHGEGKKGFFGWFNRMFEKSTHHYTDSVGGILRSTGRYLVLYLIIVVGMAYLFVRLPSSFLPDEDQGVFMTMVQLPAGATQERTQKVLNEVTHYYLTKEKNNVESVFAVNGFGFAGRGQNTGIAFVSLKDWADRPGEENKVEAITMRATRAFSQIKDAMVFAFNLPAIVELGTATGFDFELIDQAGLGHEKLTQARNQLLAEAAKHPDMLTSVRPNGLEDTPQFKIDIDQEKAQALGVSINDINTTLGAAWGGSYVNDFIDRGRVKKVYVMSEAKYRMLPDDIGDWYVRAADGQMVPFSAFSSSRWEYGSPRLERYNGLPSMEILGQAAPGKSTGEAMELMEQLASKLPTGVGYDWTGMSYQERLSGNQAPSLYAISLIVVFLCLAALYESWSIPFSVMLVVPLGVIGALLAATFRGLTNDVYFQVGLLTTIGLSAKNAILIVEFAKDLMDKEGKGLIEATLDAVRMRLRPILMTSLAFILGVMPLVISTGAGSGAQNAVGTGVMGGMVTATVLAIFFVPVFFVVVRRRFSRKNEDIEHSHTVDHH
In words: Inhibition of AcrB in Escherichia coli BW25113 assessed as reduction in glucose-induced nile red efflux at 50 uM preincubated for 15 mins followed by nile red addition and incubated for 3 hrs in shaker in presence of CCCP by fluorimetric analysis. As to conditions: time 3.25 hrs. Summed up: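 Wild-type and AcrB-deleted cells were preloaded with Nile Red, with or without compound. Fluorescence was recorded, and efflux was triggered at 100 s with 0.2% glucose. Traces were compared with the deletion-strain level. Triplicate experiments used different cell batches.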

Series [3] relates to Cell membrane. In words: Induction of inner membrane permeabilization in wild type Escherichia coli BW25113 assessed as perturbation of proton motive force at 64 ug/ml measured after 10 mins in presence of CCCP and glucose by Di0C2(3) probe based fluorescence assay. As to conditions: escherichia coli bw25113, 10 min, dose 64 µg/ml. The method, boiled down: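 Cell suspensions were left untreated or exposed to 8-128 µg/mL compound for 10 min. DiOC₂(3) was then added and fluorescence followed to a plateau. Cells were re-energized with 0.5% glucose, and the rise in fluorescence was read as membrane-potential build-up. CCCP was added last to dissipate the potential.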

In series [4] the test system is Cell membrane. In words: Induction of outer membrane permeabilization in wild type Escherichia coli BW25113 assessed as increase in nitrocefin hydrolysis at 64 ug/ml in presence of CCCP by spectroscopic analysis. To be noted: dose 64 µg/ml. The method, boiled down:
as §1

Series [5] addresses T1, Multidrug efflux pump subunit AcrB (Escherichia coli (strain K12)). In words: Inhibition of AcrB in multidrug-resistant Escherichia coli BW25113 assessed as potentiation of tetraphenylphosphonium-induced antibacterial activity by measuring fold change in tetraphenylphosphonium MIC at 64 ug/ml by checkerboard titration method relative to tetraphenylphosphonium MIC. As to conditions: dose 64.0 µg/ml.

Series [6] in a line: Cytotoxicity against human HepG2 cells assessed as growth inhibition at 10 uM relative to control. Type of series: cell-based. As to conditions: read-out: GI. Summed up: (§2)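 HepG2 cells treated at 10 μM and at 100 μM. Cell viability or inhibition rate recorded per concentration, with paclitaxel as positive control.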
Series [7] in a line: Cytotoxicity against human HepG2 cells assessed as growth inhibition at 100 uM relative to control. The format is cell-based. To be noted: read-out: GI. Summed up:
as §2

For series [8], the system named is Cell membrane. In words: Induction of outer membrane permeabilization in wild type Escherichia coli BW25113 assessed as increase in nitrocefin hydrolysis at 32 ug/ml in presence of CCCP by spectroscopic analysis. As to conditions: dose 32 µg/ml. Summed up:
as §1

Series [9] deals with T1, Multidrug efflux pump subunit AcrB (Escherichia coli (strain K12)). In words: Inhibition of AcrB in multidrug-resistant Escherichia coli BW25113 assessed as potentiation of levofloxacin-induced antibacterial activity by measuring fold change in levofloxacin MIC at 128 ug/ml by checkerboard titration method relative to levofloxacin MIC. To be noted: dose 128.0 µg/ml.
The target is the same in series [10]. In words: Inhibition of AcrB in multidrug-resistant Escherichia coli BW25113 assessed as potentiation of tetraphenylphosphonium-induced antibacterial activity by measuring fold change in tetraphenylphosphonium MIC at 8 ug/ml by checkerboard titration method relative to tetraphenylphosphonium MIC. To be noted: dose 8.0 µg/ml.
Series [11] has the same target. In words: Inhibition of AcrB in multidrug-resistant Escherichia coli BW25113 assessed as potentiation of erythromycin-induced antibacterial activity by measuring fold change in erythromycin MIC at 8 ug/ml by checkerboard titration method relative to erythromycin MIC. As to conditions: dose 8.0 µg/ml.
Series [12] has the same target. In words: Inhibition of AcrB in multidrug-resistant Escherichia coli BW25113 assessed as potentiation of erythromycin-induced antibacterial activity by measuring fold change in erythromycin MIC at 128 ug/ml by checkerboard titration method relative to erythromycin MIC. As to conditions: dose 128.0 µg/ml.
Series [13] has the same target. In words: Inhibition of AcrB in multidrug-resistant Escherichia coli BW25113 assessed as potentiation of levofloxacin-induced antibacterial activity by measuring fold change in levofloxacin MIC at 8 ug/ml by checkerboard titration method relative to levofloxacin MIC. As to conditions: dose 8.0 µg/ml.
The target is the same in series [14]. In words: Inhibition of AcrB in multidrug-resistant Escherichia coli BW25113 assessed as potentiation of tetraphenylphosphonium-induced antibacterial activity by measuring fold change in tetraphenylphosphonium MIC at 128 ug/ml by checkerboard titration method relative to tetraphenylphosphonium MIC. To be noted: dose 128.0 µg/ml.
The subject of series [15] is Cell membrane. In words: Induction of outer membrane permeabilization in wild type Escherichia coli BW25113 assessed as increase in nitrocefin hydrolysis at 8 ug/ml in presence of CCCP by spectroscopic analysis. To be noted: dose 8 µg/ml. Summed up: as §1

Active and inactive are the calls of the source. No cut-off for these calls is given here. Where only a bound is given, the exact number is not on record here.

Take `CC1(C)CCc2c(-c3nnco3)cc3c(OCc4ccc([N+](=O)[O-])cc4)cccc3c2O1`: the Activity result in the series on Cell membrane [1] is reported as “Not Active”.

In the case of `Cc1ccccc1COc1cccc2c3c(c(-c4nnco4)cc12)CCC(C)(C)O3`, the Activity result with Cell membrane [1] is reported as “Not Active”.

Consider `COc1cccc(COc2cccc3c4c(c(C(=O)N5CCOCC5)cc23)CCC(C)(C)O4)c1`, for which the inhibition result in series [2] was “Active”.

With `CC1(C)CCc2c(C(=O)N3CCOCC3)cc3c(OCc4ccc(C(F)(F)F)cc4)cccc3c2O1`, the inhibition result in series [2] was “Active”. Also, the Activity entry with Cell membrane [3] is listed as “Not Active”.

`CC1(C)CCc2c(Cn3cnnn3)cc3c(OCc4ccccc4)cccc3c2O1`: the Activity entry in the series on Cell membrane [4] was “Not Active”.

As for `CC1(C)CCc2c(C(=O)O)cc3c(OCc4ccccc4)cccc3c2O1`, the Activity result in the series on Cell membrane [3] is on record as “Not Active”.

`CC1(C)CC(=O)c2ccc(OCC(=O)Nc3ccc(C#N)c(C(F)(F)F)c3)cc2O1`: the Activity result in the series with Cell membrane [4] and in the series with Cell membrane [3] was “Not Active” each time. Further, the fold change (FC) in series [5] turned out to be 4.

Regarding `CC1(C)CCc2c(C(=O)N3CCOCC3)cc3c(OCc4ccccc4)cccc3c2O1`, the inhibition at 10 µM in series [6] worked out at 2%. The inhibition at 100 µM in series [7] stood at 66%. Moreover, the Activity result in the series with Cell membrane [3] is listed as “Not Active”.

Consider `CC1(C)CCc2c(-c3nnco3)cc3c(OCc4ccc(C#N)cc4)cccc3c2O1`, for which the inhibition result in series [2] was “Active”. In the series with Cell membrane [3], the Activity result was “Not Active”.

Consider `C=CC(=O)Nc1ccc(COc2cccc3c4c(c(Cn5cnnn5)cc23)CCC(C)(C)O4)cc1`, for which, in series [2], the inhibition result was “Active”. The Activity entry with Cell membrane [8] is given as “Not Active”.

`Cc1ccc(COc2cccc3c4c(c(-c5nnco5)cc23)CCC(C)(C)O4)cc1`: the inhibition at 10 µM in [6] was 6%. In [7], the inhibition at 100 µM was 87%. Moreover, the fold change (FC) was under 16 in series [9]; 2 in series [10]; 2 in series [11]; under 16 in series [12]; 2 in series [13]; under 16 in [14].

On to `CNC(=O)c1ccc(COc2cccc3c4c(c(Cn5cnnn5)cc23)CCC(C)(C)O4)cc1`, for which the Activity result in the series on Cell membrane [4] was “Not Active”.

Turning to `CC1CN(C(=O)c2cc3c(OCc4c(Cl)cccc4Cl)cccc3c3c2CCC(C)(C)O3)CC(C)O1` (stereo not drawn), the Activity entry in the series on Cell membrane [15] was “Not Active”. In addition, the fold change (FC) in series [13] was 2.

The record behind these values is ChEMBL document CHEMBL4732114, “Design and structural optimization of novel 2H-benzo[h]chromene derivatives that target AcrB and reverse bacterial multidrug resistance” (Eur J Med Chem, 2021).
